Measurements as given in the array DNA melting data of Ke et al. (doi:10.1101/2024.01.08.574731).

What was measured:
[1] = melting temperature; fluorescence melt of hairpins on a sequencing array, two-state fit, raised by 9.35 °C to match UV melts; details: sodium 0.088 M
Outline: (§1)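 Melting temperature and folding enthalpy were derived from bootstrapped two-state fits. The fitted temperatures were raised by 9.35 °C to agree with UV melts, and four replicates were combined by inverse variance. The underlying data were Cy3 fluorescence images of library hairpins, with annealed Cy3 and quencher oligos, on a sequenced MiSeq flow cell in 50 mM Na-HEPES pH 8.0, 25 mM NaCl, taken in 2.5 °C steps up to 60 °C, normalised to pre-quench Cy3 and to control constructs.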

[2] = folding enthalpy; higher = less favourable; fluorescence melt of hairpins on a sequencing array, two-state fit; details: sodium 0.088 M
Outline: as §1

GCAGATGGAAACGTCTGC (((((.(....).))))) gave a Tm [1] of 53.2 °C and a folding enthalpy [2] of -45.2 kcal/mol.
Work on GCAGCAACGAAAGTTTGC (((..(((....)))))) yielded a Tm [1] of 35.8 °C and a folding enthalpy [2] of -17.1 kcal/mol.
For GCAGCACGAAAGTGATGC (((.(((....))).))), the Tm [1] was 69 °C and the folding enthalpy [2] was -36.2 kcal/mol.
With GCAGCAGGAAACTGCCGC ((.((((....)))).)) the Tm [1] was 50.5 °C and the folding enthalpy [2] was -27.8 kcal/mol.
With GCAGCAGGAAACTGCTAC (.(((((....))))).) the Tm [1] was 44.7 °C and the folding enthalpy [2] was -13.4 kcal/mol.
For GCAGCAGGAAACTGTTGC (((.(((....))).))), the Tm [1] was 52.1 °C and the folding enthalpy [2] was -52.3 kcal/mol.
Work on GCAGCCGAAAGGCCTGC ((((((....))).))) yielded a Tm [1] of 61.3 °C and a folding enthalpy [2] of -25.5 kcal/mol.
In the case of GCAGCCGAAAGGCCTTGC ((((((....)))..))), the Tm [1] is reported as 35.7 °C and the folding enthalpy [2] is reported as -10.6 kcal/mol.
GCAGCCGAAAGGCTTGC ((((((....))).))) gave a Tm [1] of 62 °C and a folding enthalpy [2] of -15.3 kcal/mol.
GCAGCCGAAAGGCTTTGC ((((((....)))..))) showed a Tm [1] of 42.2 °C and a folding enthalpy [2] of -10.2 kcal/mol.
With GCAGCCGGAAACGACCGC ((.(.((....)).).)) the Tm [1] was 31.2 °C and the folding enthalpy [2] was -20.9 kcal/mol.
In the case of GCAGCCGGAAACGGCCGC ((.((((....)))).)), the Tm [1] is reported as 58.9 °C and the folding enthalpy [2] is reported as -17.2 kcal/mol.
With GCAGCGCCGAAAGGCTGC (((..(((....)))))) the Tm [1] was 53.9 °C and the folding enthalpy [2] was -14.7 kcal/mol.
Sequence GCAGCGCGAAAGCGTAGC ((..(((....)))..)) has a Tm [1] of 56.4 °C and a folding enthalpy [2] of -15.9 kcal/mol.
Work on GCAGCGCGAAAGCTATGC (((..((....))..))) yielded a Tm [1] of 45.2 °C and a folding enthalpy [2] of -16.8 kcal/mol.
GCAGCGGGAAACCACCGC ((.(.((....)).).)) gave a Tm [1] of 39.8 °C and a folding enthalpy [2] of -14.2 kcal/mol.
GCAGCTCGAAAGAGGTGC (((.(((....))).))) showed a Tm [1] of 67.5 °C and a folding enthalpy [2] of -29.4 kcal/mol.
GCAGCTGGAAACAGTTGC (((.(((....))).))) gave a Tm [1] of 53.1 °C and a folding enthalpy [2] of -51.6 kcal/mol.
Sequence GCAGGACGAAAGTCATGC (((.(((....))).))) has a Tm [1] of 66.3 °C and a folding enthalpy [2] of -37.9 kcal/mol.
Work on GCAGGAGGAAACCCCTGC (((((.(....).))))) yielded a Tm [1] of 50.9 °C and a folding enthalpy [2] of -41.4 kcal/mol.
GCAGGAGGAAACTCCCAC (..((((....))))..) gave a Tm [1] of 25.8 °C and a folding enthalpy [2] of -16.8 kcal/mol.
GCAGGCCCGAAAGGGTGC (((..(((....)))))) showed a Tm [1] of 41.9 °C and a folding enthalpy [2] of -13.1 kcal/mol.
Work on GCAGGCGAAAGCCAGTGC ((((((....)))..))) yielded a Tm [1] of 49.5 °C and a folding enthalpy [2] of -18.9 kcal/mol.
For GCAGGCGAAAGCCATTGC ((((((....)))..))), the Tm [1] was 42.7 °C and the folding enthalpy [2] was -13.2 kcal/mol.
With GCAGGCGAAAGCCCTTGC ((((((....)))..))) the Tm [1] was 38.9 °C and the folding enthalpy [2] was -11.9 kcal/mol.
Sequence GCAGGCGCGAAAGCGTGC (((..(((....)))))) has a Tm [1] of 49.4 °C and a folding enthalpy [2] of -13.3 kcal/mol.
With GCAGGCGGAAACACCCGC ((.((.(....).)).)) the Tm [1] was 36.1 °C and the folding enthalpy [2] was -12.6 kcal/mol.
Work on GCAGGCGGAAACGTCTGC ((((.((....)).)))) yielded a Tm [1] of 63.1 °C and a folding enthalpy [2] of -35.3 kcal/mol.
Work on GCAGGGCGAAAGCAATGC (((..((....))..))) yielded a Tm [1] of 59.9 °C and a folding enthalpy [2] of -24.1 kcal/mol.
With GCAGGGCGAAAGCCACGC ((..(((....)))..)) the Tm [1] was 52.2 °C and the folding enthalpy [2] was -15.2 kcal/mol.
For GCAGGGCGAAAGCCGAGC ((..(((....)))..)), the Tm [1] was 50.1 °C and the folding enthalpy [2] was -14.9 kcal/mol.
In the case of GCAGGGCGAAAGCCTAGC ((..(((....)))..)), the Tm [1] is reported as 55.2 °C and the folding enthalpy [2] is reported as -18.9 kcal/mol.
GCAGGGCGAAAGCGCCGC ((.(.((....)).).)) showed a Tm [1] of 52.6 °C and a folding enthalpy [2] of -15.7 kcal/mol.
Sequence GCAGGGCGAAAGCTCAGC ((.(.((....)).).)) has a Tm [1] of 48.3 °C and a folding enthalpy [2] of -18.4 kcal/mol.
Sequence GCAGGGCGAAAGCTCGGC ((.(.((....)).).)) has a Tm [1] of 59.2 °C and a folding enthalpy [2] of -20.6 kcal/mol.
With GCAGGGGAAACCCTGC ((((((....)))))) the Tm [1] was 68.1 °C and the folding enthalpy [2] was -34.9 kcal/mol.
With GCAGGGGGAAACCCCCAC (..((((....))))..) the Tm [1] was 33.1 °C and the folding enthalpy [2] was -9.57 kcal/mol.
